ChEMBL document CHEMBL2034852, “Flacourtosides A-F, phenolic glycosides isolated from Flacourtia ramontchi” (J Nat Prod, 2012)
The source made the active and inactive calls. The rule behind the calls is not given here.

What was measured:
[1] = (§1) Cytotoxicity against African green monkey Vero cells after 6 to 7 days by MTS assay; type: cell-based; settings: chlorocebus sabaeus, Vero cells
Procedure, shortened: (§2)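 Vero cells (subcultured 1:4, grown 7 days) seeded at 25 000 cells per well with serial compound dilutions in MEM Rega3 with 2% FCS, L-glutamine and bicarbonate. Incubated 6−7 days at 37 °C, 5% CO2. Medium then replaced with 5% MTS in phenol red-free medium for 1.5 h, A498 read. CC50 taken from dose−response curves as % of controls; multiple independent experiments.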

[2] = Inhibition of Dengue virus NS5 polymerase assessed as inhibition of radiolabeled guanosine incorporation into homopolymeric cytosine RNA template by liquid scintillation counting
Procedure, shortened: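 DENV-2 NS5 polymerase, produced and purified by a prior method, assayed by radiolabeled guanosine incorporation on a homopolymeric cytosine RNA template. IC50 fitted by % enzyme activity = 100/[…], with I the inhibitor concentration; 3′-deoxy-GTP served as reference.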

Chikungunya virus = assay: Antiviral activity against Chikungunya virus infected in Vero cells assessed as inhibition of virus-induced cytopathic effect after 6 to 7 days by MTS assay; type: functional, cell-based
Vero = assay: as §1; type: cell-based; settings: chlorocebus sabaeus, vero; procedure, shortened: as §2

SMILES | CC50 [1] [µM] | IC50 [2] [µM] | Activity (Chikungunya virus) | Activity (Vero)
C=C(C)[C@@H]1CC[C@]2(C(=O)O)CC[C@]3(C)[C@H](CC[C@@H]4[C@@]5(C)CC[C@H](OC(=O)/C=C/c6ccc(O)c(O)c6)C(C)(C)[C@@H]5CC[C@]43C)[C@@H]12 | 6.9 | 0.85 |  | 
Nc1nc2c(ncn2[C@@H]2O[C@H](COP(=O)(O)OP(=O)(O)OP(=O)(O)O)C[C@H]2O)c(=O)[nH]1 |  | 0.02 |  | 
O=Cc1cc(O)ccc1O[C@@H]1O[C@H](COC(=O)c2ccccc2)[C@@H](O)[C@H](O)[C@H]1O [FLACOURTOSIDE B] |  | 71.1 | inactive | 
O=Cc1cc(O)ccc1O[C@@H]1O[C@H](COC(=O)c2ccccc2)[C@@H](O)[C@H](O[C@@H]2O[C@H](COC(=O)c3ccccc3)[C@@H](O)[C@H](O)[C@H]2O)[C@H]1O [FLACOURTOSIDE C] |  | 23.8 | inactive | 
O=C(OC[C@H]1O[C@@H](Oc2ccc(O)cc2COC(=O)C2(O)CC(=O)[C@@H](O)[C@@H](O)[C@H]2O)[C@H](OC(=O)c2ccccc2)[C@@H](O)[C@@H]1O)c1ccccc1 (some centres undefined) [FLACOURTOSIDE D] |  | 35.5 | inactive | 
O=C(OC[C@H]1O[C@@H](Oc2ccc(O)cc2COC(=O)[C@@]2(O)[C@H](O)C=CC(=O)[C@@H]2O)[C@H](O)[C@@H](OC(=O)c2ccccc2)[C@@H]1O)c1ccccc1 [FLACOURTOSIDE E] |  | 13.4 | inactive | Non-toxic
O=C(OC[C@H]1O[C@@H](Oc2ccc(O)cc2COC(=O)[C@@]2(O)[C@H](O)C=CC(=O)[C@@H]2OC(=O)c2ccccc2)[C@H](OC(=O)c2ccccc2)[C@@H](O)[C@@H]1O)c1ccccc1 [FLACOURTOSIDE F] |  | 39.8 | inactive | 
O=C(OC[C@H]1O[C@@H](Oc2ccc(O)cc2COC(=O)c2ccccc2O)[C@H](O)[C@@H](O)[C@@H]1O)c1ccccc1 [ITOSIDE H] |  | 37.8 |  | 
O=C(OC[C@H]1O[C@@H](Oc2ccc(O)cc2CO)[C@H](O)[C@@H](O)[C@@H]1O)c1ccccc1 [POLIOTHYRSOSIDE] |  | > 50 |  | 
O=C(OC[C@H]1O[C@@H](Oc2ccc(O)cc2COC(=O)c2cccc(O)c2O)[C@H](OC(=O)c2ccccc2)[C@@H](O)[C@@H]1O)c1ccccc1 [SCOLOCHINENOSIDE D] |  | 9.5 |  | Non-toxic
O=C(OC[C@H]1O[C@@H](Oc2ccc(O)cc2COC(=O)[C@@]2(O)[C@H](O)C=CC(=O)[C@@H]2O)[C@H](OC(=O)c2ccccc2)[C@@H](O)[C@@H]1O)c1ccccc1 [XYLOSMIN] |  | 24.3 |  | 
